Here are results for 17 compounds from ChEMBL document CHEMBL1140795, “Antimicrobial activities of the bromophenols from the red alga Odonthalia corymbifera and some synthetic derivatives” (2008).

The subject of one assay is Salmonella typhimurium. Briefly: Antibacterial activity against Salmonella Typhimurium ATCC 14028 after 24 hrs. The settings on record: Salmonella enterica, ATCC 14028, 24 h. The assay is classed as functional, Salmonella enterica subsp. enterica serovar Typhimurium. In outline: (§1)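 Bacteria were grown overnight in LB broth at 37 °C, harvested by centrifugation and washed twice with sterile water. Test compounds were dissolved as DMSO stocks and serially diluted twofold in Standard method broth. Wells received broth containing about 10⁵ cfu/ml of bacteria and were incubated 24 h at 37 °C. The MIC was recorded.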

Another assay has as its system Trichophyton rubrum. Briefly: Antifungal activity against Trichophyton rubrum IFO 9185 after 48 to 72 hrs. The assay is classed as functional. The method, boiled down:
(§2)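 Filamentous fungi were grown on potato dextrose agar for 2 weeks at 28 °C. Spores were washed three times in sterile water and resuspended at 10⁵ spores/ml. Compounds were dissolved in DMSO and serially diluted twofold in potato dextrose broth. Wells received broth containing about 10⁴ cells/ml and were incubated 48–72 h at 28 °C. The MIC was recorded.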

A further assay relates to Trichophyton benhamiae. As to the kind of experiment: Antifungal activity against Trichophyton mentagrophytes IFO 40996 after 48 to 72 hrs. Format: functional, Arthroderma benhamiae. In outline: as §2
The next assay deals with Aspergillus fumigatus. Briefly: Antifungal activity against Aspergillus fumigatus HIC6094 after 48 to 72 hrs. The assay is classed as functional. In outline: as §2
In the next assay the test system is Staphylococcus aureus. Briefly: Antibacterial activity against Staphylococcus aureus ATCC 6538p after 24 hrs. The assay is classed as functional. In outline: as §1
The subject of another assay is Proteus vulgaris. Briefly: Antibacterial activity against Proteus vulgaris ATCC 3851 after 24 hrs. Format: functional. The following applies: ATCC 3851, 24 h. The method, boiled down:
as §1

A further assay has as its system Escherichia coli. As to the kind of experiment: Antibacterial activity against Escherichia coli ATCC 25922 after 24 hrs. The assay is classed as functional. The settings on record: ATCC 25922, 24 h. The method, boiled down: as §1
For a further assay, the system named is Bacillus subtilis. Briefly: Antibacterial activity against Bacillus subtilis ATCC 6633 after 24 hrs. Format: functional. The settings on record: ATCC 6633, 24 h. The method, boiled down:
as §1

A further assay deals with Candida albicans. Briefly: Antifungal activity against Candida albicans ATCC 10231 after 48 to 72 hrs. The assay is classed as functional. The method, boiled down:
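C. albicans ATCC 10231 was grown 48 h at 28 °C in YPD broth (1% yeast extract, 2% peptone, 2% dextrose), centrifuged and washed twice with sterile water. Compounds were dissolved in DMSO and serially diluted twofold in potato dextrose broth. Wells received broth containing about 10³ cells/ml and were incubated 48–72 h at 28 °C. The MIC was recorded.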

A further assay concerns Micrococcus luteus. As to the kind of experiment: Antibacterial activity against Micrococcus luteus IFC 12708 after 24 hrs. Format: functional. The method, boiled down: as §1

Values after ≈ are worked out from the molar mass of the structure shown.

For the compound `Oc1c(Br)cc(Cc2cc(Br)c(O)c(Br)c2)cc1Br`, the MIC against Salmonella typhimurium, in the assay with Trichophyton rubrum, in the assay on Trichophyton benhamiae, against Aspergillus fumigatus, in the assay on Staphylococcus aureus and with Proteus vulgaris was greater than 100 µg/mL throughout. The MIC with Escherichia coli, against Bacillus subtilis, against Candida albicans and in the assay with Micrococcus luteus was greater than 100 µg/mL in each case.
With `CC1(C)S[C@@H]2[C@H](NC(=O)[C@H](N)c3ccccc3)C(=O)N2[C@H]1C(=O)O` [AMPICILLIN], the MIC against Salmonella typhimurium amounted to 3.12 µg/mL (≈ 8.93 µM); with Staphylococcus aureus, 1.56 µg/mL (≈ 4.46 µM); against Proteus vulgaris it was 3.12 µg/mL (≈ 8.93 µM); against Escherichia coli, 12.5 µg/mL (≈ 35.8 µM); against Bacillus subtilis it was 1.56 µg/mL (≈ 4.46 µM); against Micrococcus luteus, 1.56 µg/mL (≈ 4.46 µM).
Take `OCc1cc(O)c(O)c(Br)c1Br` [LANOSOL]: the MIC with Salmonella typhimurium is greater than 100 µg/mL; against Trichophyton rubrum, 50 µg/mL (≈ 168 µM); against Trichophyton benhamiae, 50 µg/mL (≈ 168 µM); in the assay on Aspergillus fumigatus it was greater than 100 µg/mL; against Staphylococcus aureus it was greater than 100 µg/mL; with Proteus vulgaris, greater than 100 µg/mL. Moreover, the MIC in the assay on Escherichia coli, in the assay on Bacillus subtilis, in the assay on Candida albicans and against Micrococcus luteus was greater than 100 µg/mL each time.
Consider `Oc1ccc(Cc2cc(Br)c(O)c(Br)c2)cc1Br`, for which the minimum inhibitory concentration (MIC) against Salmonella typhimurium was 6.25 µg/mL (≈ 14.3 µM); against Trichophyton rubrum it was greater than 100 µg/mL; in the assay on Trichophyton benhamiae it was greater than 100 µg/mL; against Aspergillus fumigatus, greater than 100 µg/mL; with Staphylococcus aureus, 12.5 µg/mL (≈ 28.6 µM); against Proteus vulgaris, 6.25 µg/mL (≈ 14.3 µM). Also, the MIC in the assay on Escherichia coli was greater than 100 µg/mL; in the assay on Bacillus subtilis, 6.25 µg/mL (≈ 14.3 µM); in the assay with Candida albicans, greater than 100 µg/mL; with Micrococcus luteus, 6.25 µg/mL (≈ 14.3 µM).
As to `Oc1cc(Cc2cc(O)c(O)c(Br)c2Br)c(Br)c(Br)c1O`, the minimal inhibitory concentration (MIC) in the assay on Salmonella typhimurium amounted to 50 µg/mL (≈ 91.3 µM); in the assay with Trichophyton rubrum it was 1.56 µg/mL (≈ 2.85 µM); in the assay on Trichophyton benhamiae, 1.56 µg/mL (≈ 2.85 µM); with Aspergillus fumigatus, 0.78 µg/mL (≈ 1.42 µM); in the assay on Staphylococcus aureus it was 25 µg/mL (≈ 45.6 µM); against Proteus vulgaris, 50 µg/mL (≈ 91.3 µM). Further, the MIC against Escherichia coli was greater than 100 µg/mL; in the assay on Bacillus subtilis, 25 µg/mL (≈ 45.6 µM); against Candida albicans it was 1.56 µg/mL (≈ 2.85 µM); with Micrococcus luteus, 25 µg/mL (≈ 45.6 µM).
With `COCc1cc(O)c(O)c(Br)c1Br`, the MIC is greater than 100 µg/mL against Salmonella typhimurium; 12.5 µg/mL (≈ 40.1 µM) against Trichophyton rubrum; 12.5 µg/mL (≈ 40.1 µM) with Trichophyton benhamiae; greater than 100 µg/mL in the assay with Aspergillus fumigatus; greater than 100 µg/mL in the assay on Staphylococcus aureus; greater than 100 µg/mL with Proteus vulgaris. For the same compound, the MIC in the assay on Escherichia coli was greater than 100 µg/mL; against Bacillus subtilis it was greater than 100 µg/mL; against Candida albicans it was 100 µg/mL (≈ 321 µM); in the assay on Micrococcus luteus, greater than 100 µg/mL.
Consider `Oc1ccc(Cc2ccc(O)c(Br)c2)cc1Br`, for which the MIC against Salmonella typhimurium is 25 µg/mL (≈ 69.8 µM); in the assay on Trichophyton rubrum, greater than 100 µg/mL; in the assay on Trichophyton benhamiae it was greater than 100 µg/mL; with Aspergillus fumigatus it was greater than 100 µg/mL; with Staphylococcus aureus, 25 µg/mL (≈ 69.8 µM); in the assay with Proteus vulgaris, 25 µg/mL (≈ 69.8 µM). Also, the MIC against Escherichia coli is greater than 100 µg/mL; in the assay with Bacillus subtilis, 12.5 µg/mL (≈ 34.9 µM); against Candida albicans, greater than 100 µg/mL; against Micrococcus luteus, 12.5 µg/mL (≈ 34.9 µM).
Consider `COCc1cc(O)c(O)c(Br)c1Cc1cc(O)c(O)c(Br)c1Br`, for which the MIC against Salmonella typhimurium, against Trichophyton rubrum, in the assay on Trichophyton benhamiae, in the assay on Aspergillus fumigatus, in the assay on Staphylococcus aureus and in the assay on Proteus vulgaris was 25 µg/mL (≈ 48.7 µM) in each case. The MIC against Escherichia coli was greater than 100 µg/mL; in the assay on Bacillus subtilis, 25 µg/mL (≈ 48.7 µM); in the assay on Candida albicans, 25 µg/mL (≈ 48.7 µM); with Micrococcus luteus it was 25 µg/mL (≈ 48.7 µM).
On to `Oc1c(Br)cc(Cc2cc(Br)c(O)c(Br)c2O)c(O)c1Br`, for which the MIC with Salmonella typhimurium, with Trichophyton rubrum, in the assay on Trichophyton benhamiae, with Aspergillus fumigatus, against Staphylococcus aureus and against Proteus vulgaris was greater than 100 µg/mL in each case. Moreover, the MIC with Escherichia coli, against Bacillus subtilis, with Candida albicans and with Micrococcus luteus was greater than 100 µg/mL each time.
`Oc1c(Br)cc(Br)cc1Cc1cc(Br)cc(Br)c1O`: the MIC was 3.12 µg/mL (≈ 6.05 µM) with Salmonella typhimurium; greater than 100 µg/mL against Trichophyton rubrum; greater than 100 µg/mL against Trichophyton benhamiae; greater than 100 µg/mL with Aspergillus fumigatus; 1.56 µg/mL (≈ 3.02 µM) in the assay with Staphylococcus aureus; 1.56 µg/mL (≈ 3.02 µM) with Proteus vulgaris. Moreover, the MIC in the assay on Escherichia coli was greater than 100 µg/mL; with Bacillus subtilis, 1.56 µg/mL (≈ 3.02 µM); in the assay on Candida albicans it was greater than 100 µg/mL; in the assay with Micrococcus luteus it was 1.56 µg/mL (≈ 3.02 µM).
Turning to `Oc1ccc(Br)cc1Cc1cc(Br)ccc1O`, the MIC in the assay on Salmonella typhimurium was 3.12 µg/mL (≈ 8.71 µM); against Trichophyton rubrum, greater than 100 µg/mL; in the assay on Trichophyton benhamiae, greater than 100 µg/mL; in the assay on Aspergillus fumigatus, greater than 100 µg/mL; in the assay on Staphylococcus aureus, 3.12 µg/mL (≈ 8.71 µM); in the assay on Proteus vulgaris, 3.12 µg/mL (≈ 8.71 µM). The minimum inhibitory concentration (MIC) in the assay with Escherichia coli was greater than 100 µg/mL; with Bacillus subtilis, 3.12 µg/mL (≈ 8.71 µM); against Candida albicans, greater than 100 µg/mL; against Micrococcus luteus, 1.56 µg/mL (≈ 4.36 µM).
For `C[C@@H]1[C@H](O)[C@@H](C)/C=C/C=C/C=C/C=C/C=C/C=C/C=C/[C@H](O[C@@H]2O[C@H](C)[C@@H](O)[C@H](N)[C@@H]2O)C[C@@H]2O[C@](O)(C[C@@H](O)C[C@@H](O)[C@H](O)CC[C@@H](O)C[C@@H](O)CC(=O)O[C@H]1C)C[C@H](O)[C@H]2C(=O)O` [AMPHOTERICIN B], the minimum inhibitory concentration (MIC) worked out at 3.12 µg/mL (≈ 3.38 µM) against Trichophyton rubrum, 3.12 µg/mL (≈ 3.38 µM) against Trichophyton benhamiae, 3.12 µg/mL (≈ 3.38 µM) with Aspergillus fumigatus and 6.25 µg/mL (≈ 6.76 µM) in the assay on Candida albicans.
In the case of `Oc1ccc(Cc2ccc(O)c(O)c2)cc1O`, the MIC against Salmonella typhimurium, in the assay on Trichophyton rubrum, in the assay with Trichophyton benhamiae, with Aspergillus fumigatus, against Staphylococcus aureus and in the assay on Proteus vulgaris was greater than 100 µg/mL each time. For the same compound, the minimal inhibitory concentration (MIC) in the assay with Escherichia coli, against Bacillus subtilis, in the assay on Candida albicans and with Micrococcus luteus was greater than 100 µg/mL in each case.
For the compound `Oc1ccccc1Cc1cc(Br)ccc1O`, the MIC against Salmonella typhimurium is 25 µg/mL (≈ 89.6 µM); with Trichophyton rubrum it was greater than 100 µg/mL; in the assay with Trichophyton benhamiae, greater than 100 µg/mL; against Aspergillus fumigatus, greater than 100 µg/mL; in the assay on Staphylococcus aureus, 25 µg/mL (≈ 89.6 µM); against Proteus vulgaris, 25 µg/mL (≈ 89.6 µM). For the same compound, the MIC in the assay on Escherichia coli was greater than 100 µg/mL; in the assay with Bacillus subtilis, 25 µg/mL (≈ 89.6 µM); in the assay with Candida albicans it was greater than 100 µg/mL; in the assay on Micrococcus luteus it was 25 µg/mL (≈ 89.6 µM).
With `OCc1cc(O)c(O)c(Br)c1Cc1cc(O)c(O)c(Br)c1Br`, the MIC in the assay on Salmonella typhimurium was 100 µg/mL (≈ 200 µM); in the assay on Trichophyton rubrum, 50 µg/mL (≈ 100 µM); in the assay on Trichophyton benhamiae it was 50 µg/mL (≈ 100 µM); with Aspergillus fumigatus, greater than 100 µg/mL; against Staphylococcus aureus, 50 µg/mL (≈ 100 µM); in the assay on Proteus vulgaris, 100 µg/mL (≈ 200 µM). Also, the MIC was greater than 100 µg/mL against Escherichia coli, 100 µg/mL (≈ 200 µM) in the assay with Bacillus subtilis, 100 µg/mL (≈ 200 µM) in the assay with Candida albicans and 50 µg/mL (≈ 100 µM) against Micrococcus luteus.
Consider `OCc1cc(O)c(O)cc1Cc1ccc(O)c(O)c1`, for which the minimum inhibitory concentration (MIC) in the assay on Salmonella typhimurium, against Trichophyton rubrum, with Trichophyton benhamiae, in the assay on Aspergillus fumigatus, against Staphylococcus aureus and with Proteus vulgaris was greater than 100 µg/mL throughout. The MIC with Escherichia coli, in the assay on Bacillus subtilis, against Candida albicans and with Micrococcus luteus was greater than 100 µg/mL each time.
Turning to `NCCc1cc(Br)c(O)c(Br)c1`, the MIC with Salmonella typhimurium is greater than 100 µg/mL; against Trichophyton rubrum, greater than 100 µg/mL; in the assay on Trichophyton benhamiae it was greater than 100 µg/mL; with Aspergillus fumigatus, greater than 100 µg/mL; in the assay on Staphylococcus aureus, 100 µg/mL (≈ 339 µM); in the assay on Proteus vulgaris, greater than 100 µg/mL. For the same compound, the minimal inhibitory concentration (MIC) with Escherichia coli was greater than 100 µg/mL; with Bacillus subtilis, greater than 100 µg/mL; in the assay with Candida albicans, 100 µg/mL (≈ 339 µM); in the assay on Micrococcus luteus, greater than 100 µg/mL.
